Data published in ChEMBL document CHEMBL1629690, “Development of hexadecyloxypropyl tenofovir (CMX157) for treatment of infection caused by wild-type and nucleoside/nucleotide-resistant HIV” (Antimicrob Agents Chemother, 2010).

Experiments:
[1] = test system: Human immunodeficiency virus 1; test: Antiviral activity against HIV1 isolate 211 harboring reverse transcriptase D67N/K70R/T215F/K219E/M184V mutant gene by phenosense assay relative to wild type; type: functional
Summary of the method: (§1)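 PhenoSense HIV recombinant virus assay: patient-derived HIV-1 with major NRTI resistance mutations tested against increasing drug concentrations to give inhibition curves. EC50 is the concentration giving 50% inhibition. Fold change is the test recombinant EC50 divided by the EC50 of a drug-sensitive wild-type reference virus. Panel of 30 NRTI-resistant isolates plus two wild-type viruses.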

[2] = test system: Human immunodeficiency virus 1; test: Antiviral activity against HIV1 isolate 160 harboring reverse transcriptase S68G/V75(I/T)/F77L/Y115F/F116Y /Q151M mutant gene by phenosense assay; type: functional, organism-based; conditions: Human immunodeficiency virus 1, isolate 160
Summary of the method: (§2)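 Recombinant-virus PhenoSense HIV assay run on a panel of 30 NRTI-resistant HIV-1 mutants and two wild-type viruses. Each virus is tested across increasing drug concentrations to give an inhibition curve and EC50. Fold change is the test recombinant EC50 divided by the EC50 of the drug-sensitive wild-type reference virus.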

[3] = test system: Human immunodeficiency virus 1; test: Antiviral activity against HIV1 isolate 203 harboring reverse transcriptase M41L/L210W/T215Y/M184V mutant gene by phenosense assay relative to wild type; type: functional; summary of the method: as §1
[4] = test system: Human immunodeficiency virus 1; test: Antiviral activity against HIV1 isolate 058 harboring reverse transcriptase M41L/D67N/K70R/L210W/T215F/K219Q mutant gene by phenosense assay; type: functional, organism-based; conditions: Human immunodeficiency virus 1, isolate 058; summary of the method: as §2
[5] = test system: Human immunodeficiency virus 1; test: Antiviral activity against HIV1 isolate 185 harboring reverse transcriptase T215Y mutant gene by phenosense assay; type: functional, organism-based; conditions: Human immunodeficiency virus 1, isolate 185; summary of the method: as §2
[6] = test system: Human immunodeficiency virus 1; test: Antiviral activity against HIV1 isolate 206 harboring reverse transcriptase D67N/K70R mutant gene by phenosense assay; type: functional, organism-based; conditions: Human immunodeficiency virus 1, isolate 206; summary of the method: as §1
[7] = test system: Human immunodeficiency virus 1; test: Antiviral activity against HIV1 isolate 060 harboring reverse transcriptase M41L/D67N/K70R/L210W/T215Y/K219E mutant gene by phenosense assay; type: functional, organism-based; conditions: Human immunodeficiency virus 1, isolate 060; summary of the method: as §2
[8] = test system: Human immunodeficiency virus 1; test: Antiviral activity against HIV1 isolate 157 harboring reverse transcriptase L74V/M184V mutant gene by phenosense assay relative to wild type; type: functional; summary of the method: as §2
[9] = test system: Human immunodeficiency virus 1; test: Antiviral activity against HIV1 isolate 071 harboring reverse transcriptase 65R/S68N/184V mutant gene by phenosense assay relative to wild type; type: functional; summary of the method: as §2
[10] = test system: Human immunodeficiency virus 1; test: Antiviral activity against HIV1 isolate 058 harboring reverse transcriptase M41L/D67N/K70R/L210W/T215F/K219Q mutant gene by phenosense assay relative to wild type; type: functional; summary of the method: as §2
[11] = test system: Human immunodeficiency virus 1; test: Antiviral activity against HIV1 isolate 067 harboring reverse transcriptase A62V/D67G/T69SVG/V75I/T215I mutant gene by phenosense assay relative to wild type; type: functional; summary of the method: as §2
[12] = test system: Human immunodeficiency virus 1; test: Antiviral activity against HIV1 isolate 071 harboring reverse transcriptase 65R/S68N/184V mutant gene by phenosense assay; type: functional, organism-based; conditions: Human immunodeficiency virus 1, isolate 071; summary of the method: as §2
[13] = test system: Human immunodeficiency virus 1; test: Antiviral activity against HIV1 isolate 194 harboring reverse transcriptase M41L/T215Y/M184V mutant gene by phenosense assay; type: functional, organism-based; conditions: Human immunodeficiency virus 1, isolate 194; summary of the method: as §2
[14] = test system: Human immunodeficiency virus 1; test: Antiviral activity against HIV1 isolate 217 harboring reverse transcriptase D67N/K70E/M184V mutant gene by phenosense assay; type: functional, organism-based; conditions: Human immunodeficiency virus 1, isolate 217; summary of the method: as §1
[15] = test system: Human immunodeficiency virus 1; test: Antiviral activity against HIV1 isolate 203 harboring reverse transcriptase M41L/L210W/T215Y/M184V mutant gene by phenosense assay; type: functional, organism-based; conditions: Human immunodeficiency virus 1, isolate 203; summary of the method: as §1
[16] = test system: Human immunodeficiency virus 1; test: Antiviral activity against HIV1 isolate 174 harboring reverse transcriptase M184V mutant gene obtained as site-directed mutant of NL4-3 by phenosense assay; type: functional, organism-based; conditions: Human immunodeficiency virus 1, isolate 174; summary of the method: as §2
[17] = test system: Human immunodeficiency virus 1; test: Antiviral activity against HIV1 isolate 215 harboring reverse transcriptase D67N/K70E mutant gene by phenosense assay relative to wild type; type: functional; summary of the method: as §1
[18] = test system: Human immunodeficiency virus 1; test: Antiviral activity against HIV1 isolate 206 harboring reverse transcriptase D67N/K70R mutant gene by phenosense assay relative to wild type; type: functional; summary of the method: as §1
[19] = test system: Human immunodeficiency virus 1; test: Antiviral activity against HIV1 isolate 066 harboring reverse transcriptase 184V mutant gene by phenosense assay relative to wild type; type: functional; summary of the method: as §2
[20] = test system: Human immunodeficiency virus 1; test: Antiviral activity against HIV1 isolate 192 harboring reverse transcriptase M41L/T215Y mutant gene by phenosense assay relative to wild type; type: functional; summary of the method: as §2
[21] = test system: Human immunodeficiency virus 1; test: Antiviral activity against HIV1 isolate 212 harboring reverse transcriptase L210W/T215Y mutant gene by phenosense assay; type: functional, organism-based; conditions: Human immunodeficiency virus 1, isolate 212; summary of the method: as §1
[22] = test system: Human immunodeficiency virus 1; test: Antiviral activity against HIV1 isolate 061 harboring reverse transcriptase M41L/D67N/K70R/M184V/L210W/T215Y/K219E mutant gene by phenosense assay; type: functional, organism-based; conditions: Human immunodeficiency virus 1, isolate 061; summary of the method: as §2
[23] = test system: Human immunodeficiency virus 1; test: Antiviral activity against HIV1 isolate 192 harboring reverse transcriptase M41L/T215Y mutant gene by phenosense assay; type: functional, organism-based; conditions: Human immunodeficiency virus 1, isolate 192; summary of the method: as §2
[24] = test system: Human immunodeficiency virus 1; test: Antiviral activity against HIV1 isolate 162 harboring reverse transcriptase A62V/V75I/F77L/Y115F/F116Y/Q151M/M184V mutant gene by phenosense assay relative to wild type; type: functional; summary of the method: as §2
[25] = test system: Human immunodeficiency virus 1; test: Antiviral activity against HIV1 isolate 066 harboring reverse transcriptase 184V mutant gene by phenosense assay; type: functional, organism-based; conditions: Human immunodeficiency virus 1, isolate 066; summary of the method: as §2
[26] = test system: Human immunodeficiency virus 1; test: Antiviral activity against HIV1 isolate 180 harboring reverse transcriptase K65R mutant gene obtained as site-directed mutant of NL4-3 by phenosense assay; type: functional, organism-based; conditions: Human immunodeficiency virus 1, isolate 180; summary of the method: as §2
[27] = test system: Human immunodeficiency virus 1; test: Antiviral activity against HIV1 isolate 057 expressing wild type reverse transcriptase gene by phenosense assay; type: functional, organism-based; conditions: Human immunodeficiency virus 1, isolate 057
Summary of the method: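 In the PhenoSense recombinant virus assay, virus was tested against increasing drug concentrations. EC50 came from the inhibition curve and was compared with a drug-sensitive reference virus.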

SMILES | fold change (FC) [1] | EC50 [2] [µM] | fold change (FC) [3] | EC50 [4] [µM] | EC50 [5] [µM] | EC50 [6] [µM] | EC50 [7] [µM] | fold change (FC) [8] | fold change (FC) [9] | fold change (FC) [10] | fold change (FC) [11] | EC50 [12] [µM] | EC50 [13] [µM] | EC50 [14] [µM] | EC50 [15] [µM] | EC50 [16] [µM] | fold change (FC) [17] | fold change (FC) [18] | fold change (FC) [19] | fold change (FC) [20] | other results
Nc1nc(NC2CC2)c2ncn([C@H]3C=C[C@@H](CO)C3)c2n1 [ABACAVIR] | 4.4 | 34 | 4.6 | 7.9 | 3.7 | 2.5 | 11 | 5.2 | 6.6 | 4.4 | 18 | 12 | 9.6 | 5.1 | 8.2 | 4.7 | 1.4 | 1.4 | 2.7 | 1.9 | EC50 [21]: 3.6 µM; EC50 [22]: 22 µM; EC50 [23]: 3.4 µM; fold change (FC) [24]: >29; EC50 [25]: 4.8 µM; EC50 [26]: 4.6 µM; EC50 [27]: 1.7 µM
Cc1cn([C@H]2C=C[C@@H](CO)O2)c(=O)[nH]c1=O [STAVUDINE] | 1.3 | 5.5 | 1.5 | 2.2 | 0.83 | 0.78 | 2.8 | 0.71 | 0.99 | 3.7 | 11 | 0.59 | 0.86 | 0.42 | 0.88 | 0.4 | 0.94 | 1.3 | 0.77 | 1.4 | EC50 [21]: 0.94 µM; EC50 [22]: 2.4 µM; EC50 [23]: 0.84 µM; fold change (FC) [24]: 7.1; EC50 [25]: 0.46 µM; EC50 [26]: 0.83 µM; EC50 [27]: 0.48 µM
Nc1ccn([C@@H]2CS[C@H](CO)O2)c(=O)n1 [LAMIVUDINE] | >80 | 90 | >80 | 14 | 6.1 | 8.1 | 22 | >80 | >80 | 3.7 | 12 | > 300 | > 300 | > 300 | > 300 | > 300 | 2.9 | 2.1 | >80 | 2 | EC50 [21]: 7.3 µM; EC50 [22]: > 300 µM; EC50 [23]: 7.6 µM; fold change (FC) [24]: >80; EC50 [25]: > 300 µM; EC50 [26]: 43 µM; EC50 [27]: 4.4 µM
Nc1nc(=O)n([C@@H]2CS[C@H](CO)O2)cc1F [EMTRICITABINE] | >88 | 35 | >88 | 5.7 | 2.6 | 3.3 | 11 | >88 | >88 | 5 | 26 | > 100 | > 100 | > 100 | > 100 | > 100 | 3 | 2.9 | >88 | 2.7 | EC50 [21]: 2.6 µM; EC50 [22]: > 100 µM; EC50 [23]: 3.1 µM; fold change (FC) [24]: >88; EC50 [25]: > 100 µM; EC50 [26]: 13 µM; EC50 [27]: 1.6 µM
O=c1[nH]cnc2c1ncn2[C@H]1CC[C@@H](CO)O1 [DIDANOSINE] | 1.6 | 63 | 1.5 | 8.8 | 6.3 | 6.6 | 8.9 | 2 | 2.6 | 1.6 | 4 | 14 | 10 | 7.3 | 8.2 | 6.8 | 1.4 | 1.2 | 1.4 | 1.1 | EC50 [21]: 5.5 µM; EC50 [22]: 12 µM; EC50 [23]: 6.3 µM; fold change (FC) [24]: 11; EC50 [25]: 7.6 µM; EC50 [26]: 11 µM; EC50 [27]: 5.6 µM
